# DENV2 CPE rescue: inhibitors of DENV2 cytopathic effect, primary screen, cell-based, plate reader, single concentration; actives 1.7% (n = 350,000); CPE inhibition, % at 9.99 µM; DENV2-infected cells, cytopathic effect rescue; in the data active = CPE inhibition above about 20%, passing the limit was not always enough; inconclusive = no clear call, values can overlap the other calls; tested in BHK-21 cells;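 also: 0% = median of neutral control wells and 100% = median of positive control wells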
# ERAP1 HTS inh: human ERAP1 aminopeptidase inhibitors, primary screen, biochemical, single point, plate reader; Endoplasmic reticulum aminopeptidase 1 (Homo sapiens), Q9NZ08; recombinant ERAP1, Leu-AMC fluorescence, 60 min; inhibition, % at 10.7 µM; actives 0.15% (n = 340,000); AID 652197, 2013;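 active = mean replicate inhibition of at least 30%, or all replicates individually reaching that 30% level; inactive = mean below 30% and not every replicate reaching it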;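 also: 0% = neutral control wells and 100% = L-leucinethiol positive control wells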
# FGF22 binding: binders of human FGF22 protein, primary screen, FGF22 synaptogenesis inhibitor project, biophysical, thermal shift, single point. recombinant FGF22 thermal shift, SYPRO orange fluorescence; percent of sucrose octasulfate shift, DMSO zero. actives 1.5% (n = 340,000). Fibroblast growth factor 22 (Homo sapiens), Q9HCT0. activity (Tm shift, normalised), % at 9.99 µM. AID 651658, 2012;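 active = mean Tm shift, scaled 0 neutral to 100 positive control, at about 1.3% or above, every replicate too, limit read from the data; inconclusive = no clear call, values can overlap the other calls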
# Target sequence (Q9HCT0 whole entry, looked up): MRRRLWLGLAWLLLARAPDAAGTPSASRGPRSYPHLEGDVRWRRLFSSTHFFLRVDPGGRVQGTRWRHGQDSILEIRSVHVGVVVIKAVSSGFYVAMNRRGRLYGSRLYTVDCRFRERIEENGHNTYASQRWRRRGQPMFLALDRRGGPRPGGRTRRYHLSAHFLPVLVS
# E-selectin induc: E-selectin induction in HUVECs, primary screen, imaging, HUVEC, immunofluorescence imaging, single point. P16581. normalized: neutral wells 0, TNF-alpha wells 100. activation, % at 7.58 µM. actives 0.37% (n = 260,000). AID 686992, 2013;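 active = mean E-selectin-positive cell signal at least 10% of the positive control, reached in at least 60% of replicates, without over 20% cell loss; inconclusive = no rule given, readout overlaps actives, possibly toxicity-flagged; inactive = the rest, including those meeting only one limit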
#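 Material: HUVEC primary endothelial cells; Amount: 3,000 cells per well; Dosing: single concentration; Medium: EGM-2 growth medium on 0.1% gelatin-coated wells; Read-out basis: percent E-selectin-positive cells; Signal: immunofluorescence imaging; Control set: TNF-alpha, DMSO.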
# CFTR F508del cor: F508del CFTR correction, initial screen, CFBE line, single point; CFBE cells, YFP halide quenching; stimulated with forskolin plus potentiator P3; % fluorescence drop versus neutral controls; activity (quench increase), % at 7.58 µM; actives 0.36% (n = 350,000); AID 720511, 2013;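 active = mean added fluorescence quench of at least 8% versus neutral control, with both replicates also reaching 8%; inconclusive = only one of the mean or replicate conditions met; inactive = mean below 8% and not both replicates reaching 8%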;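 also: cells transiently co-express mutant CFTR-F508del with the halide-sensitive YFP; corrector assay measuring rescue of mutant channel to the surface after 24 h compound exposure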
# An asterisk follows results filed as active; ? = inconclusive; · = no result given. An excerpt weighted towards active compounds, which were near 3.7% of everything screened.
SMILES,DENV2 CPE rescue,ERAP1 HTS inh,FGF22 binding,E-selectin induc,CFTR F508del cor
CCc1ccc(C(=O)NNC(=O)c2c(CC)noc2C)cc1,37*,-2,0,0,-2
CN(C(=O)C1Cc2c(-c3ccc(Cl)cc3)ccnc2O1)c1ccccc1 (stereo unspecified),-8,2,25*,·,3
CCOc1ccc(C(=O)COC(=O)Cc2n[nH]c(=O)c3ccccc23)cc1,-2,2,0,1,13*
Cn1cnc(S(=O)(=O)N[C@H]2CC[C@H](CC(=O)NCC3CCCCC3)O[C@H]2CO)c1,80*,-1,0,0,0
COc1ccc(NC(=O)Nc2ccc3c(c2)CC(=O)N([C@@H](C)CO)C[C@@H](C)[C@@H](CN(C)C(=O)Nc2c(C)noc2C)O3)cc1,3,·,0,0,-5
COc1ccc(-c2sc3cc(OC)c(OC)cc3c2C#CCO)cc1,2,14,·,5,4
C[C@@H]1CN([C@H](C)CO)S(=O)(=O)c2ccc(/C=C/c3ccccc3)cc2O[C@H]1CN(C)C(=O)NC1CCCC1,4,1,0,-4,-1
O=C(OC(C(=O)NCc1ccccc1)c1ccco1)c1ccccc1 (stereo unspecified),38*,-1,0,·,0
C[C@@H]1CCCCO[C@H](CN(C)S(C)(=O)=O)[C@H](C)CN([C@@H](C)CO)C(=O)c2cc(NC(=O)c3ccncc3)ccc2O1,-2,1,0,1,-3
C[C@@H]1CN([C@H](C)CO)C(=O)c2cc(-c3ccncc3)cnc2O[C@H]1CN(C)C(=O)c1cccc(F)c1,3,0,·,0,1
COc1ccc(NC(=O)N(C)C[C@H]2Oc3ccc(NC(=O)C4CCCCC4)cc3CC(=O)N([C@@H](C)CO)C[C@H]2C)cc1,-2,-1,0,0,-1
COc1cccc(C(=O)N[C@H](C(=O)N2CCC[C@H]2C(=O)NCCc2ccccc2Cl)C2CCCCC2)c1,29*,-1,0,0,-1
c1ccc(Cc2cc[n+](Cc3ccccn3)cc2)cc1,4,·,0,45*,-2
C[C@@H]1CN([C@H](C)CO)S(=O)(=O)c2ccc(C#Cc3ccccc3)cc2O[C@@H]1CN(C)CC1CC1,16,-4,0,0,-3
Cc1cc(C)cc(NC(=S)N2CCN(c3ncccn3)CC2)c1,0,4,0,0,0
COCCOC(=O)N1C(=O)[C@@]2(c3ccccc31)[C@H](c1ccccc1OCCO)N1[C@H](c3ccccc3)[C@H](c3ccccc3)OC(=O)[C@H]1[C@@H]2C(=O)N1CCN(c2ncccn2)CC1,5,-3,0,·,3
COc1ccc(NC(=O)Nc2ccc3c(c2)C(=O)N([C@H](C)CO)C[C@@H](C)[C@H](CN(C)Cc2ccc4c(c2)OCO4)OCCCC[C@@H](C)O3)cc1,24*,2,-1,1,3
C[C@@H]1CCCCO[C@@H](CN(C)S(=O)(=O)c2ccccc2)[C@@H](C)CN([C@H](C)CO)C(=O)c2cc(NC(=O)c3ccncc3)ccc2O1,-7,-1,0,·,-3
Cc1cc(C)nc(N/N=C/c2ccccc2OCc2ccccc2)n1,79*,-2,0,·,-3
O=C(C[C@@H]1CC[C@@H]2[C@H](COC[C@H](O)CN2Cc2cc(F)ccc2F)O1)NCc1ccc(F)cc1,4,1,1,0,1
C[C@H](CO)N1C[C@H](C)[C@@H](CN(C)C(=O)c2cnccn2)Oc2ncc(C#CCC3CCCC3)cc2C1=O,36*,1,0,0,2
C[C@@H]1CN([C@@H](C)CO)C(=O)Cc2cc(NC(=O)Nc3ccc(C(F)(F)F)cc3)ccc2O[C@@H]1CN(C)Cc1ccc(Oc2ccccc2)cc1,-18,0,1,1,4
C[C@@H]1CN([C@H](C)CO)C(=O)c2cc(NC(=O)CCN3CCOCC3)ccc2O[C@H]1CN(C)C(=O)NC1CCCCC1,16,0,0,2,-3
COc1ccc(S(=O)(=O)N2CCCCN3[C@H](CO)[C@H](c4ccc(C5=CCCC5)cc4)[C@@H]3C2)cc1,141*,·,-1,0,1
C[C@@H]1CCCCO[C@@H](CN(C)S(=O)(=O)c2ccc(F)cc2)[C@H](C)CN([C@H](C)CO)C(=O)c2cc(NC(=O)Nc3ccc4c(c3)OCO4)ccc2O1,24*,0,0,0,7

# Screening data (PubChem BioAssay)
